Values after ≈ are worked out from the molar mass of the structure shown. Active and inactive are the calls of the source. The rule behind the calls is not given here.
Assays:
[1] = Plasma protein binding in Sprague-Dawley rat after 6 hrs by equilibrium dialysis method; type: ADME, cell-free; conditions: read-out: PPB (converted)
[2] = target: Metabotropic glutamate receptor 8 (Homo sapiens) (UniProt O00222); assay: Agonist activity at mGluR8 assessed as effect on intracellular Ca2+ level up to 30 uM by cell based FLIPR assay; type: functional
How it was run: (§1)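 Each of the seven other mGluR subtypes was tested at concentrations up to 30 µM. Agonist, antagonist and positive allosteric modulator modes were each assessed. Read-out was the change in intracellular Ca2+ on FLIPR.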

[3] = Intrinsic clearance in human liver microsomes; type: ADME, Microsome; conditions: read-out: CLH
How it was run: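 Intrinsic clearance was determined in human or rat microsomes and expressed per min per mg protein.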

[4] = target: Metabotropic glutamate receptor 2 (Homo sapiens) (UniProt Q14416); assay: Antagonist activity at mGluR2 assessed as effect on intracellular Ca2+ level up to 30 uM by cell based FLIPR assay; type: functional; how it was run: as §1
[5] = target: T1, Metabotropic glutamate receptor 5 (Homo sapiens, UniProt P41594); assay: Displacement of [3H]MPEP from human mGluR5 expressed in HEK293 cell membranes expressing GLAST after 1 hr by scintillation counter
[6] = AUC (0 to 8 hrs) in Sprague-Dawley rat at 3 umol/kg, po; type: ADME, organism-based; set-up: time < 8 hr, dose 3 umol/kg, route oral; conditions: plasma
How it was run: (§2)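 Male rats (n = 3) received a single oral dose of 3 µmol/kg. Vehicle was Polyvidon K30 1.7 mg/ml, sodium lauryl sulphate 0.34 mg/ml and glycerin 25.0 mg/ml in water. Plasma levels were measured by liquid–liquid extraction and reversed-phase LC-MS/MS (APCI or ESI).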

[7] = target: Metabotropic glutamate receptor 5 (Rattus norvegicus, UniProt P31424); assay: Displacement of [3H]AZD9272 from mGluR5 in Sprague-Dawley rat striatum by autoradiographic analysis
How it was run: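 Sections were cut from rat striatum (plates 13–16, 2 rats). They were incubated with 3 nM [3H]AZD9272 plus increasing concentrations of competitor. Nonspecific binding was defined with 10 µM MPEP. Bound label was read by autoradiography (mean, SD, n = 2).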

[8] = target: Metabotropic glutamate receptor 5 (Rattus norvegicus) (UniProt P31424); assay: Negative allosteric modulation of rat recombinant mGluR5 expressed in HEK293 cells expressing GLAST assessed as inhibition of ATP-induced intracellular Ca2+ level at 10 uM after 30 mins by FLIPR assay; type: functional, cell-based
How it was run: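 FLIPR intracellular Ca2+ readout in background GHEK cells (HEK293 with glutamate/aspartate transporter, lacking mGluR5), stimulated with 10 µM ATP; test compound at 10 µM to check off-target inhibition.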

[9] = Equilibrium solubility of the compound […]; type: physicochemical
How it was run: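 Solubility was measured by a dried-DMSO rapid-throughput method.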

[10] = target: T1, Metabotropic glutamate receptor 5; assay: Displacement of [3H]AZD9272 from human mGluR5 expressed in HEK293 cell membranes expressing GLAST after 1 hr by scintillation counter
[11] = target: Metabotropic glutamate receptor 8 (Homo sapiens) (UniProt O00222); assay: Antagonist activity at mGluR8 assessed as effect on intracellular Ca2+ level up to 30 uM by cell based FLIPR assay; type: functional; how it was run: as §1
[12] = target: T1, Metabotropic glutamate receptor 5; assay: Negative allosteric modulation of human recombinant mGluR5 expressed in HEK293 cells expressing GLAST assessed as inhibition of DHPG-induced intracellular Ca2+ level at 0.001 to 3 uM after 30 mins by FLIPR assay; type: functional, cell-based
[13] = Oral bioavailability in Sprague-Dawley rat at 3 umol/kg; type: ADME, organism-based; conditions: in vivo; how it was run: as §2
[14] = target: Metabotropic glutamate receptor 1 (Homo sapiens) (UniProt Q13255); assay: Antagonist activity at mGluR1 assessed as effect on intracellular Ca2+ level up to 30 uM by cell based FLIPR assay; type: functional; how it was run: as §1
[15] = target: Metabotropic glutamate receptor 7 (Homo sapiens) (UniProt Q14831); assay: Antagonist activity at mGluR7 assessed as effect on intracellular Ca2+ level up to 30 uM by cell based FLIPR assay; type: functional; how it was run: as §1
[16] = Terminal half life in Sprague-Dawley rat at 3 umol/kg, iv; type: ADME, organism-based; conditions: in vivo, read-out: beta t1/2 (converted)
How it was run: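 Male rats (n = 3) received a single intravenous dose of 3 µmol/kg. Vehicle was 40% w/w dimethylacetamide/40% w/w PEG 400/20% w/w water. Plasma drug was measured after liquid–liquid extraction by reversed-phase LC with APCI or ESI tandem MS.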

[17] = target: Metabotropic glutamate receptor 2 (Homo sapiens) (UniProt Q14416); assay: Positive allosteric modulation of mGluR2 assessed as effect on intracellular Ca2+ level up to 30 uM by cell based FLIPR assay; type: functional; how it was run: as §1
[18] = target: T1, Metabotropic glutamate receptor 5; conditions: HEK293, tested as the 3H-labelled form
[19] = target: T1, Metabotropic glutamate receptor 5; conditions: HEK293, tested as the 3H-labelled form; remark: listed apart in the source
[20] = target: T1, Metabotropic glutamate receptor 5; assay: Binding affinity to human mGluR5 expressed in HEK293 cell membranes expressing GLAST assessed as per mg of protein after 1 hr by scintillation counter; conditions: tested as the 3H-labelled form
[21] = target: T1, Metabotropic glutamate receptor 5; assay: Binding affinity to human mGluR5 expressed in HEK293 cell membranes expressing GLAST assessed as per mg of protein after 1 hr by scintillation counter in absence of MPEP; conditions: tested as the 3H-labelled form
How it was run: (§3)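 [3H]AZD9272 equilibrium saturation binding on membranes from human mGluR5-GHEK cells (HEK293 stably expressing glutamate/aspartate transporter), run without MPEP or with 10 or 20 nM MPEP; filtration termination; Kd and Bmax (pmol/mg protein) derived per assay, three separate assays.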

[22] = target: T1, Metabotropic glutamate receptor 5; assay: Binding affinity to human mGluR5 expressed in HEK293 cell membranes expressing GLAST assessed as per mg of protein after 1 hr by scintillation counter in presence of 10 nM MPEP; conditions: tested as the 3H-labelled form; how it was run: as §3
[23] = target: T1, Metabotropic glutamate receptor 5; assay: Binding affinity to human mGluR5 expressed in HEK293 cell membranes expressing GLAST assessed as per mg of protein after 1 hr by scintillation counter in presence of 20 nM MPEP; conditions: tested as the 3H-labelled form; how it was run: as §3
[24] = target: Metabotropic glutamate receptor 5 (Rattus norvegicus) (UniProt P31424); assay: Binding affinity to mGluR5 in Sprague-Dawley rat striatum assessed per mg of protein after 60 mins by autoradiographic analysis; conditions: tested as the 3H-labelled form
[25] = AUC in Sprague-Dawley rat at 3 umol/kg, po; type: ADME, organism-based; conditions: plasma; how it was run: as §2

Sequence of Metabotropic glutamate receptor 2 (Homo sapiens) (Q14416 19-872 limits assumed): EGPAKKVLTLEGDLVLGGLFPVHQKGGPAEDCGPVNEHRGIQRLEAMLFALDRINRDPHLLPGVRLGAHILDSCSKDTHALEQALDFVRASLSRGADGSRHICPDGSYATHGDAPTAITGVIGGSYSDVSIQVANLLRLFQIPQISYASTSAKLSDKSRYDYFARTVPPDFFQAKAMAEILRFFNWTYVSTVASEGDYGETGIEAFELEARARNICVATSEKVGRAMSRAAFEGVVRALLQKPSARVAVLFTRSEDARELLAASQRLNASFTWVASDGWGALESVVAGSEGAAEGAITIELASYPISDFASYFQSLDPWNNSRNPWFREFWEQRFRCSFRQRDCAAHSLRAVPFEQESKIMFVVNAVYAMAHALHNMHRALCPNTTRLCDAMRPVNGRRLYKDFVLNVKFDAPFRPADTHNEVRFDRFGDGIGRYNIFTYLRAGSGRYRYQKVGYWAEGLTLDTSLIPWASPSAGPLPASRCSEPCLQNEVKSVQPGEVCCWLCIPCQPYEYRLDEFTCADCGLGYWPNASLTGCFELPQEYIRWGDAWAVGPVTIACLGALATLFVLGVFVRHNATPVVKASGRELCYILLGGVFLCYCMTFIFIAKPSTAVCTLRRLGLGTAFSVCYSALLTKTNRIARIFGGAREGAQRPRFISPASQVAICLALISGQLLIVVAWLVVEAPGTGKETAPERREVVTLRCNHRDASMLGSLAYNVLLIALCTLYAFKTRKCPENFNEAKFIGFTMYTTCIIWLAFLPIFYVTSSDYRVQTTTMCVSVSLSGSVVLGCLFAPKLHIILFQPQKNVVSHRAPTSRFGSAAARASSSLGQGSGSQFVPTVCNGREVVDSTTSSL
Sequence of Metabotropic glutamate receptor 8 (Homo sapiens) (O00222 whole entry): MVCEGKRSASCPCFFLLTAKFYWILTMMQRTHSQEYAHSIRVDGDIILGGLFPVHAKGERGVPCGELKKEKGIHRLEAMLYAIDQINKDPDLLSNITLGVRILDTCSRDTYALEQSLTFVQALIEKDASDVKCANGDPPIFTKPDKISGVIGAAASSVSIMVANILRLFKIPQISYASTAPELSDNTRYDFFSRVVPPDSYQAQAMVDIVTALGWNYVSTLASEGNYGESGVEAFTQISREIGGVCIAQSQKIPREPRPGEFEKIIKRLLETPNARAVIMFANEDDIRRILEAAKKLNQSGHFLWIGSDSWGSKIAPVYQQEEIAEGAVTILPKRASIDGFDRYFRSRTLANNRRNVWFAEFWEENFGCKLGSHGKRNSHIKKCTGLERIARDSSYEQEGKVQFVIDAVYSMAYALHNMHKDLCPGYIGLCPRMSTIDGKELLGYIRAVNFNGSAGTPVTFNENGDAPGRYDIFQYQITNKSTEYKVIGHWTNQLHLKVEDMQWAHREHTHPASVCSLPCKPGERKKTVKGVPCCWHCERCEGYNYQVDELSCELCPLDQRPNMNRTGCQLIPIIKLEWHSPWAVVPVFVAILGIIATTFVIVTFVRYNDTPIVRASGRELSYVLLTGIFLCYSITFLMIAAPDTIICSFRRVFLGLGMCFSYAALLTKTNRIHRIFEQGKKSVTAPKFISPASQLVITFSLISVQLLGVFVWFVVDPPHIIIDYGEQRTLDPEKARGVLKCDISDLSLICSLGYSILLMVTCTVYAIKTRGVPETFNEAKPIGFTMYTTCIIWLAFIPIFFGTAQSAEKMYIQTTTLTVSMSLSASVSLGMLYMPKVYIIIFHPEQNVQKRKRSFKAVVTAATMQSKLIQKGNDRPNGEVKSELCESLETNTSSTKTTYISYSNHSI
Sequence of Metabotropic glutamate receptor 5 (Rattus norvegicus) (P31424 21-1203 limits assumed): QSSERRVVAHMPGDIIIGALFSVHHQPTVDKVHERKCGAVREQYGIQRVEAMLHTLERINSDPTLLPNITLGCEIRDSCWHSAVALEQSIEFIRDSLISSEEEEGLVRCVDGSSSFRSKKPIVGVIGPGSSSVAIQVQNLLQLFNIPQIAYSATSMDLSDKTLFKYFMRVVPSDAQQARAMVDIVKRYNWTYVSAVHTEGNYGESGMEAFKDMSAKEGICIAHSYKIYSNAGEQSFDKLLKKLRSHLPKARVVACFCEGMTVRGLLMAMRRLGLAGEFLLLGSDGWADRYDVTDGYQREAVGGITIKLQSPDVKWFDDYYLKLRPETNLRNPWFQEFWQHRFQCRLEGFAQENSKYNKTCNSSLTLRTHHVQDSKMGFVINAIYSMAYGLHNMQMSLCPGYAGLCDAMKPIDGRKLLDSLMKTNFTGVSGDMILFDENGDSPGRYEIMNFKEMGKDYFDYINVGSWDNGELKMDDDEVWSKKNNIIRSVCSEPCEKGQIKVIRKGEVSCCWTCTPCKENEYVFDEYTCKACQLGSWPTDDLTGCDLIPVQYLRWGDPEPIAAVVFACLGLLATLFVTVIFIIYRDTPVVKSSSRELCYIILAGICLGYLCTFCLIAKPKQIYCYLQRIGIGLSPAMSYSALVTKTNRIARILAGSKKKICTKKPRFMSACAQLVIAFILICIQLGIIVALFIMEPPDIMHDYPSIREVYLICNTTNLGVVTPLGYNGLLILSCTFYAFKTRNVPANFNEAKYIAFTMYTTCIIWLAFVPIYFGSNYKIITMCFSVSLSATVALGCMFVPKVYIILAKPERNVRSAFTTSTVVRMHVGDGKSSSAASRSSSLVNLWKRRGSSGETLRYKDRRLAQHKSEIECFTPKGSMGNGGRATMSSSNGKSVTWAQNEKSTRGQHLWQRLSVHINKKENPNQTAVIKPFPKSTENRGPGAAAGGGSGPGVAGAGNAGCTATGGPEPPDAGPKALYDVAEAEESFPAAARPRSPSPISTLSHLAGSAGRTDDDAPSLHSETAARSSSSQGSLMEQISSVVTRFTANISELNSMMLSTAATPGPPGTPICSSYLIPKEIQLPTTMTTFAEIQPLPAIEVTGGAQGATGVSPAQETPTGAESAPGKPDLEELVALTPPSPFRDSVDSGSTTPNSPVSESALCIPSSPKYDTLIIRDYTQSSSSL
Sequence of Metabotropic glutamate receptor 1 (Homo sapiens) (Q13255 19-1194 limits assumed): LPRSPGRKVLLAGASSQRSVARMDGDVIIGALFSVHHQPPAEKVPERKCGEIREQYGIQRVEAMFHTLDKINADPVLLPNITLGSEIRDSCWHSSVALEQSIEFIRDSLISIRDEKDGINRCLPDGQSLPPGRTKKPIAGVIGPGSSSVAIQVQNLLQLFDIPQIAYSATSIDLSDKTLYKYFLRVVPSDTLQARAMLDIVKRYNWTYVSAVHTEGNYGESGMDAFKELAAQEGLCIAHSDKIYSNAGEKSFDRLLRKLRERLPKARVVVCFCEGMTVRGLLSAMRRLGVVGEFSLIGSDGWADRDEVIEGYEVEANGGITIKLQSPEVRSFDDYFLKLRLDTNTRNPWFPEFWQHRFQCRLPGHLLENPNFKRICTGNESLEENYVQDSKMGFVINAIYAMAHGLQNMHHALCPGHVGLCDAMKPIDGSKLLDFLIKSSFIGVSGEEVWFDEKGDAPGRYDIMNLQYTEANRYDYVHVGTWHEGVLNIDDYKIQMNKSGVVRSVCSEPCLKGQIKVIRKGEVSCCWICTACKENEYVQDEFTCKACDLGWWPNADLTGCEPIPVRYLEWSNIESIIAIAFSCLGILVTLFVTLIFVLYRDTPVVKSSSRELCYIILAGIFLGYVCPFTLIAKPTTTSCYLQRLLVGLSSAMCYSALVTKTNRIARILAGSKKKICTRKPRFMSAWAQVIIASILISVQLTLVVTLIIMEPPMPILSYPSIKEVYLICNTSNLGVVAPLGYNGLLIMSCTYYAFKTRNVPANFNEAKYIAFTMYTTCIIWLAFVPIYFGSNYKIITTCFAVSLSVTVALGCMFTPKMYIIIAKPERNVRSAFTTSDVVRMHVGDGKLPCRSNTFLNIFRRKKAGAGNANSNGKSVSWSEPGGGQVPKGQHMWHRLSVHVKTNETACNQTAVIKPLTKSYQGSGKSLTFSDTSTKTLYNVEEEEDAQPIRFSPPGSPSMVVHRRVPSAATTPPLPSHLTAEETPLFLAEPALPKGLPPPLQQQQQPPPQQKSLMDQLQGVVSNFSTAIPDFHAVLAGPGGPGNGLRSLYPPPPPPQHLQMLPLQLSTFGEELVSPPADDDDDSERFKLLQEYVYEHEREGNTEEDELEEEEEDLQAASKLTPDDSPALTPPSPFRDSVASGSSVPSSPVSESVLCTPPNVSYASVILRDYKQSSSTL
Sequence of Metabotropic glutamate receptor 7 (Homo sapiens) (Q14831 whole entry): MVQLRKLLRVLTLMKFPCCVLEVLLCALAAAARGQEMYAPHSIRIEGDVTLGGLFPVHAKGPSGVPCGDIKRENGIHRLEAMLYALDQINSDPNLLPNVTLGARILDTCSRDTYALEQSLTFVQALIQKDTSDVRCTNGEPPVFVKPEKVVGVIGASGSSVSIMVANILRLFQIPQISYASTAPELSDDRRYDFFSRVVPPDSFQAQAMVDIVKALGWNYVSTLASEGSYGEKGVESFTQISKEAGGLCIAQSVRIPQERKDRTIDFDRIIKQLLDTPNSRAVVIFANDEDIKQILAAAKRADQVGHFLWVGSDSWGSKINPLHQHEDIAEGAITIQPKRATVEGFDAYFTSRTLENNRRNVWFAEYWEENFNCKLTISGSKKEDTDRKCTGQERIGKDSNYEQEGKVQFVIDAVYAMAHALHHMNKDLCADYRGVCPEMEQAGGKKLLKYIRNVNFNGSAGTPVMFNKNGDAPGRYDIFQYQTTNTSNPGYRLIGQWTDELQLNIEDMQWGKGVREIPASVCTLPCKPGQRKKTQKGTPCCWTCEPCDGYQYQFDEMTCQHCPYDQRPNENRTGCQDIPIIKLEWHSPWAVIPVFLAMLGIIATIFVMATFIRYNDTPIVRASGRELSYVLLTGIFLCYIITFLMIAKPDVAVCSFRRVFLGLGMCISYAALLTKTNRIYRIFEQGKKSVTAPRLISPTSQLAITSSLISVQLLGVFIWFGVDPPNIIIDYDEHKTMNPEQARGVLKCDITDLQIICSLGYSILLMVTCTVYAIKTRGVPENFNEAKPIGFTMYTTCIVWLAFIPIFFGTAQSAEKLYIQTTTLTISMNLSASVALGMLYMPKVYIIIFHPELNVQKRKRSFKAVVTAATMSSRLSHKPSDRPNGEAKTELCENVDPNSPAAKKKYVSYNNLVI

fraction unbound at 6 h [1]	Activity [2]	microsomal CLint [3]	inhibition [4]	inhibition [8]	solubility [9]	inhibition [11]	inhibition [12]	bioavailability [13]	inhibition [14]	inhibition [15]	half-life [16]	Activity [17]	Structure (SMILES)	other results
0.23	< 50%	3 µL/min/mg	< 50%	inactive	16.1 µM (≈ 4.69 µg/mL)	< 50%	100%	46%	< 50%	< 50%	5.6 h	< 50%	N#Cc1ccc(-c2noc(-c3cc(F)cc(C#N)c3)n2)nc1	Ki [5]: 28 nM; AUC(0-t) at 8 h [6]: 3.6 µM·h; IC50 [7]: 14.5 nM; Ki [10]: 17.9 nM
0.2	< 50%	13.5 µL/min/mg	< 50%	inactive	4.2 µM (≈ 1.19 µg/mL)	< 50%	100%	56%	< 50%	< 50%	2.5 h	< 50%	N#Cc1cc(F)cc(-c2nc(-c3ccc(F)cn3)no2)c1	T1/2 [18]: 3.45 min; T1/2 [19]: 7.85 min; Bmax [20]: 4.4 pmol; Bmax [21]: 5.3 pmol; Bmax [22]: 5.1 pmol; Bmax [23]: 5 pmol; Bmax [24]: 1550 fmol/mg; AUC [25]: 5.4 µM·h

Reference: ChEMBL document CHEMBL2163282, “Discovery and characterization of AZD9272 and AZD6538-Two novel mGluR5 negative allosteric modulators selected for clinical development” (Bioorg Med Chem Lett, 2012)
